Measured values of several laboratories.
Protocols differ between the studies behind these lines.
Target: Serine/threonine-protein kinase ULK1 (ULK1, Homo sapiens, UniProt O75385)
Read-out: enzyme activity
Action: inhibitor
One construct used (O75385 1-1050): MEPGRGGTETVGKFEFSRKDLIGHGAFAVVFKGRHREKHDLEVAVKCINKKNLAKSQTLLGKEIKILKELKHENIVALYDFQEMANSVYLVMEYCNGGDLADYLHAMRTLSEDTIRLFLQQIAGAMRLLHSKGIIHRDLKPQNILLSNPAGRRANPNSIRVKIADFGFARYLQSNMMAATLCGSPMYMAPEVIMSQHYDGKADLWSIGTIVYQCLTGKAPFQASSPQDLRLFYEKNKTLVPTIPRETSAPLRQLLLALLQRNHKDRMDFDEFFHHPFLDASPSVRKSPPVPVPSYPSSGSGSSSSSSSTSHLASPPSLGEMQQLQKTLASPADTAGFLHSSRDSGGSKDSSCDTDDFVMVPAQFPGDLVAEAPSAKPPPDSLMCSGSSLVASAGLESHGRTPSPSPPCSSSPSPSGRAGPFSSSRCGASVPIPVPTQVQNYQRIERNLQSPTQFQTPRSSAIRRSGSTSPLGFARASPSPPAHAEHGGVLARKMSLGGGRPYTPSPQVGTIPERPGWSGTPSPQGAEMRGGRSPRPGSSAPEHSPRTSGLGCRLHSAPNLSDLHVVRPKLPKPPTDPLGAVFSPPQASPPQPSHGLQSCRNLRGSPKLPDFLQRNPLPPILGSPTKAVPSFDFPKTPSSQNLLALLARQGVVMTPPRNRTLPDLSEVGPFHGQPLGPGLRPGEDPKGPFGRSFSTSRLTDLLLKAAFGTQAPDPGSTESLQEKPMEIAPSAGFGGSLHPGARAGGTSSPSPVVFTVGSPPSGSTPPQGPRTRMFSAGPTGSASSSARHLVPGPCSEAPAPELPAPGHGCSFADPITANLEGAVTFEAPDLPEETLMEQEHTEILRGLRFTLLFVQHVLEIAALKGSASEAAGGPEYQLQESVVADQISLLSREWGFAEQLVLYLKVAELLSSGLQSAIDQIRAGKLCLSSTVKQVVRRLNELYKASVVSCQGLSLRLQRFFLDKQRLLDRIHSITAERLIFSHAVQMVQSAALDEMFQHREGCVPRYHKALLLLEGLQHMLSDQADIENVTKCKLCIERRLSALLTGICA

Cc1nn(CC(F)(F)F)cc1Nc1nccc(NCc2ccc(S(N)(=O)=O)cc2)n1
remaining activity (radiometric; 1 µM): 99%

Cc1ccc(C(=O)Nc2ccc(CN3CCN(C)CC3)c(C(F)(F)F)c2)cc1C#Cc1cnc2cccnn12
remaining activity (23.5 nM): 76%

CC(C)(O)[C@H]1CC[C@H](Nc2ccc3ncc(-c4cccc(C(F)(F)F)c4)n3n2)CC1
remaining activity (1 µM): 96.2%

COc1cc(Cl)c(C(=O)N[C@@H](CN[C@H]2CC[C@@H](N)CC2)Cc2ccc(C#N)cc2)cc1-c1ccc(CN[C@H](C)c2ccc(C)cc2)o1
remaining activity (1 µM): 95%

Cc1sc(C(=O)NC2COC2)cc1-n1cc(NC(=O)Nc2c(F)cccc2Cl)cn1
remaining activity (10 µM): 77.3%

O=C(NCCCNc1nc(Nc2cccc(NC(=O)N3CCCC3)c2)ncc1C1CC1)C1CCC1
remaining activity (radiometric; 1 µM): 17%

O=C(Nc1cnn(-c2csc(C(=O)NC3COC3)c2)c1)Nc1c(F)cccc1Cl
remaining activity (5 µM): 93.9%

COc1cc(Nc2cnc(C#N)c(O[C@H](C)CN(C)C)n2)ncc1-c1cnn(C)c1
remaining activity (radiometric; 1 µM): 60%
